ChEMBL document CHEMBL5058577, “EUbOPEN Chemogenomics Library 2 (Multiplex)” (2022)

Test system: Fibroblast
Assay: Multiplex assay against human fibroblast
Format: toxicity, cell-based
Procedure, shortened: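 With compound added, live cells were imaged on a CQ1 microscope at 37°C and 5% CO2; staining with Hoechst33342, BioTracker Green Microtubule Cytoskeleton Dye, MitoTracker Red and Annexin V Alexa Fluor 680 had been done at seeding. The CellPathfinder machine-learning gating scheme split cells into Hoechst high-intensity objects or normal cells, normal cells into healthy, pyknosed or fragmented nuclei, and pyknosed cells into mitotic or apoptotic. The tubulin, mitochondrial-mass and membrane-permeability phenotypes are per cents of healthy-nucleus cells.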

[1] = 12 h, 1 µM, compound concentration 1 uM, replicate 1
[2] = 12 h, 1 µM, compound concentration 1 uM, replicate 2
[3] = 12 h, 10 µM, compound concentration 10 uM, replicate 1
[4] = 12 h, 10 µM, compound concentration 10 uM, replicate 2
[5] = 24 h, 1 µM, compound concentration 1 uM, replicate 1
[6] = 24 h, 1 µM, compound concentration 1 uM, replicate 2
[7] = 24 h, 10 µM, compound concentration 10 uM, replicate 1
[8] = 24 h, 10 µM, compound concentration 10 uM, replicate 2
[9] = 48 h, 1 µM, compound concentration 1 uM, replicate 1
[10] = 48 h, 1 µM, compound concentration 1 uM, replicate 2
[11] = 48 h, 10 µM, compound concentration 10 uM, replicate 1
[12] = 48 h, 10 µM, compound concentration 10 uM, replicate 2

N[C@@]1(C(=O)O)CO[C@H]2[C@H](C(=O)O)[C@H]21 [LY-379268]
Population Apoptotic (%) [1]: 22% | Population Fragmented Nuclei (%) [1]: 17% | Population Healthy Nuclei (%) [1]: 70% | Population Hoechst High Intensity Objects (%) [1]: 1% | Population Membrane Permeable-Phenotype (%) [1]: 0% | Population Mitochondria Different-Phenotype (%) [1]: 2% | Population Mitotic Cells (%) [1]: 77% | Population Normal (%) [1]: 98% | Population Pyknosed Nuclei (%) [1]: 11% | Population Tubulin-Different-Phenotype (%) [1]: 25% | Total Cell Count [1]: 156 | Population Apoptotic (%) [2]: 44% | Population Fragmented Nuclei (%) [2]: 33% | Population Healthy Nuclei (%) [2]: 43% | Population Hoechst High Intensity Objects (%) [2]: 10% | Population Membrane Permeable-Phenotype (%) [2]: 5% | Population Mitochondria Different-Phenotype (%) [2]: 1% | Population Mitotic Cells (%) [2]: 55% | Population Normal (%) [2]: 89% | Population Pyknosed Nuclei (%) [2]: 22% | Population Tubulin-Different-Phenotype (%) [2]: 45% | Total Cell Count [2]: 145 | Population Apoptotic (%) [3]: 29% | Population Fragmented Nuclei (%) [3]: 15% | Population Healthy Nuclei (%) [3]: 69% | Population Hoechst High Intensity Objects (%) [3]: 3% | Population Membrane Permeable-Phenotype (%) [3]: 0% | Population Mitochondria Different-Phenotype (%) [3]: 3% | Population Mitotic Cells (%) [3]: 70% | Population Normal (%) [3]: 96% | Population Pyknosed Nuclei (%) [3]: 14% | Population Tubulin-Different-Phenotype (%) [3]: 19% | Total Cell Count [3]: 187 | Population Apoptotic (%) [4]: 21% | Population Healthy Nuclei (%) [4]: 51% | Population Membrane Permeable-Phenotype (%) [4]: 4% | Population Mitochondria Different-Phenotype (%) [4]: 1% | Population Mitotic Cells (%) [4]: 78% | Population Pyknosed Nuclei (%) [4]: 33% | Population Tubulin-Different-Phenotype (%) [4]: 47% | Total Cell Count [4]: 128 | Population Apoptotic (%) [5]: 36% | Population Fragmented Nuclei (%) [5]: 16% | Population Healthy Nuclei (%) [5]: 70% | Population Hoechst High Intensity Objects (%) [5]: 0% | Population Membrane Permeable-Phenotype (%) [5]: 0% | Population Mitochondria Different-Phenotype (%) [5]: 5% | Population Mitotic Cells (%) [5]: 63% | Population Normal (%) [5]: 99% | Population Pyknosed Nuclei (%) [5]: 12% | Population Tubulin-Different-Phenotype (%) [5]: 23% | Total Cell Count [5]: 152 | Population Apoptotic (%) [6]: 47% | Population Fragmented Nuclei (%) [6]: 40% | Population Healthy Nuclei (%) [6]: 41% | Population Hoechst High Intensity Objects (%) [6]: 10% | Population Membrane Permeable-Phenotype (%) [6]: 4% | Population Mitochondria Different-Phenotype (%) [6]: 10% | Population Mitotic Cells (%) [6]: 52% | Population Normal (%) [6]: 89% | Population Pyknosed Nuclei (%) [6]: 18% | Population Tubulin-Different-Phenotype (%) [6]: 60% | Total Cell Count [6]: 125 | Population Apoptotic (%) [7]: 66% | Population Fragmented Nuclei (%) [7]: 14% | Population Healthy Nuclei (%) [7]: 75% | Population Hoechst High Intensity Objects (%) [7]: 5% | Population Membrane Permeable-Phenotype (%) [7]: 0% | Population Mitochondria Different-Phenotype (%) [7]: 3% | Population Mitotic Cells (%) [7]: 33% | Population Normal (%) [7]: 94% | Population Pyknosed Nuclei (%) [7]: 10% | Population Tubulin-Different-Phenotype (%) [7]: 19% | Total Cell Count [7]: 189 | Population Apoptotic (%) [8]: 22% | Population Fragmented Nuclei (%) [8]: 17% | Population Healthy Nuclei (%) [8]: 53% | Population Hoechst High Intensity Objects (%) [8]: 6% | Population Membrane Permeable-Phenotype (%) [8]: 2% | Population Mitochondria Different-Phenotype (%) [8]: 0% | Population Mitotic Cells (%) [8]: 77% | Population Normal (%) [8]: 93% | Population Pyknosed Nuclei (%) [8]: 28% | Population Tubulin-Different-Phenotype (%) [8]: 44% | Total Cell Count [8]: 133 | Population Apoptotic (%) [9]: 76% | Population Fragmented Nuclei (%) [9]: 22% | Population Healthy Nuclei (%) [9]: 68% | Population Hoechst High Intensity Objects (%) [9]: 3% | Population Membrane Permeable-Phenotype (%) [9]: 0% | Population Mitochondria Different-Phenotype (%) [9]: 5% | Population Mitotic Cells (%) [9]: 23% | Population Normal (%) [9]: 96% | Population Pyknosed Nuclei (%) [9]: 8% | Population Tubulin-Different-Phenotype (%) [9]: 26% | Total Cell Count [9]: 156 | Population Apoptotic (%) [10]: 50% | Population Fragmented Nuclei (%) [10]: 33% | Population Healthy Nuclei (%) [10]: 55% | Population Hoechst High Intensity Objects (%) [10]: 11% | Population Membrane Permeable-Phenotype (%) [10]: 4% | Population Mitochondria Different-Phenotype (%) [10]: 7% | Population Mitotic Cells (%) [10]: 50% | Population Normal (%) [10]: 88% | Population Pyknosed Nuclei (%) [10]: 11% | Population Tubulin-Different-Phenotype (%) [10]: 59% | Total Cell Count [10]: 136 | Population Apoptotic (%) [11]: 62% | Population Fragmented Nuclei (%) [11]: 14% | Population Healthy Nuclei (%) [11]: 72% | Population Hoechst High Intensity Objects (%) [11]: 1% | Population Membrane Permeable-Phenotype (%) [11]: 0% | Population Mitochondria Different-Phenotype (%) [11]: 0% | Population Mitotic Cells (%) [11]: 37% | Population Normal (%) [11]: 98% | Population Pyknosed Nuclei (%) [11]: 13% | Population Tubulin-Different-Phenotype (%) [11]: 19% | Total Cell Count [11]: 179 | Population Apoptotic (%) [12]: 42% | Population Fragmented Nuclei (%) [12]: 27% | Population Healthy Nuclei (%) [12]: 56% | Population Hoechst High Intensity Objects (%) [12]: 7% | Population Membrane Permeable-Phenotype (%) [12]: 10% | Population Mitochondria Different-Phenotype (%) [12]: 5% | Population Mitotic Cells (%) [12]: 57% | Population Normal (%) [12]: 92% | Population Pyknosed Nuclei (%) [12]: 16% | Population Tubulin-Different-Phenotype (%) [12]: 47% | Total Cell Count [12]: 140
